# How the values were obtained:
# Cytochrome P450 3A4 [1] = molecular target: T1, Cytochrome P450 3A4 (Homo sapiens, UniProt P08684); assay: Inhibition of human recombinant CYP3A4 using 7-benzyloxyquinoline substrate; assay type: ADME
# Method in brief: (§1)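 Recombinant human CYP450 microsomal protein (0.1 mg/mL) with substrate and a concentration range of compound (dissolved in methanol), preincubated 10 min at 37 °C in 50 mM potassium phosphate pH 7.4. Reaction started with an NADPH-generating system. Fluorescent metabolite formation followed over 10 min. Rates converted to percent of mean control rate, and IC50 derived from the plot. Miconazole served as positive control.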
# HUVEC [2] = assay: Inhibition of VEGF-induced HUVEC proliferation by BrdU incorporation method after 72 hrs; assay type: functional, cell-based; conditions: Homo sapiens
# Method in brief: (§2)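 HUVEC seeded in 5% FBS medium on type 1 collagen, held overnight at 37 °C, 5% CO2. Inhibitor at various concentrations added in serum-free medium. After 30 min, VEGF (10 ng/mL) or bFGF (0.3 ng/mL) added. Cells incubated a further 72 h, with BrdU (10 µM) present for the last 18–24 h. Incorporation read by ELISA; IC50 from fit of y = Vmax(1 − x/(K + x)).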
# Cytochrome P450 2C9 = Cytochrome P450 2C9 (Homo sapiens, UniProt P11712); assay: Inhibition of human recombinant CYP2C9; assay type: ADME
# Cytochrome P450 2C19 = Cytochrome P450 2C19 (Homo sapiens, UniProt P33261); assay: Inhibition of human recombinant CYP2C19; assay type: ADME
# Method in brief: (§3)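 Recombinant human CYP450 microsomal protein (0.1 mg/mL) with substrate in 50 mM potassium phosphate, pH 7.4. Compound (range of concentrations, methanol) preincubated 10 min at 37 °C. Reaction started with an NADPH-generating system. Fluorescent metabolite formation followed over 10 min. Rates converted to percent of mean control; IC50 from the slope of the plot. Miconazole included as positive control.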
# Cytochrome P450 2D6 = Cytochrome P450 2D6 (Homo sapiens, UniProt P10635); assay: Inhibition of human recombinant CYP2D6; assay type: ADME; method in brief: as §3
# Cytochrome P450 3A4 [3] = molecular target: T1, Cytochrome P450 3A4; assay: Inhibition of human recombinant CYP3A4 using diethoxyfluorescein substrate; assay type: ADME; method in brief: as §1
# [4] = molecular target: T2, Vascular endothelial growth factor receptor 2 (Homo sapiens, UniProt P35968); assay: Inhibition of VEGFR2
# HUVEC [5] = assay: Inhibition of basic-fibroblast growth factor-induced HUVEC proliferation; assay type: functional, cell-based; conditions: Homo sapiens; method in brief: as §2
# HUVEC [6] = assay: Inhibition of VEGF-induced HUVEC proliferation; assay type: functional, cell-based; conditions: Homo sapiens; method in brief: as §2
# [7] = Clearance in rat at 10 mg/kg; assay type: ADME, organism-based; design: dose 10 mg/kg; conditions: in vivo
# [8] = Oral bioavailability in rat at 10 mg/kg; assay type: ADME, organism-based; conditions: in vivo
# [9] = molecular target: T2, Vascular endothelial growth factor receptor 2; assay: Inhibition of human recombinant VEGFR2
# [10] = Clearance in dog at 1 mg/kg; assay type: ADME, organism-based, Canis lupus familiaris; design: dose 1 mg/kg; conditions: in vivo
# [11] = Oral bioavailability in dog at 1 mg/kg; assay type: ADME, organism-based, Canis lupus familiaris; conditions: in vivo
# [12] = Clearance in monkey at 5 mg/kg; assay type: ADME, organism-based, Macaca mulatta; design: dose 5 mg/kg; conditions: rhesus monkey, in vivo
# [13] = Oral bioavailability in monkey at 5 mg/kg; assay type: ADME, organism-based, Macaca mulatta; conditions: rhesus monkey, in vivo
# [14] = AUC (0 to infinity) in mouse at 10 mg/kg, po; assay type: ADME, organism-based; design: time infinity, dose 10 mg/kg, route oral; conditions: plasma
# [15] = AUC (0 to infinity) in mouse at 30 mg/kg, po; assay type: ADME, organism-based; design: dose 30 mg/kg, route oral, time infinity; conditions: plasma
# [16] = AUC (0 to infinity) in mouse at 100 mg/kg, po; assay type: ADME, organism-based; design: time infinity, dose 100 mg/kg, route oral; conditions: plasma
# [17] = Plasma concentration in mouse at 10 mg/kg, po after 12 hrs; assay type: ADME, organism-based; design: dose 10 mg/kg, route oral
# [18] = Plasma concentration in mouse at 30 mg/kg, po after 12 hrs; assay type: ADME, organism-based; design: dose 30 mg/kg, route oral
# [19] = Plasma concentration in mouse at 100 mg/kg, po after 12 hrs; assay type: ADME, organism-based; design: dose 100 mg/kg, route oral
# Mus musculus [20] = assay: Inhibition of angiogenesis in Swiss Nu/Nu mouse assessed as hemoglobin content at 10 mg/kg, po by bFGF/matrigel plug assay; assay type: functional
# Mus musculus [21] = assay: Inhibition of angiogenesis in Swiss Nu/Nu mouse assessed as hemoglobin content at 30 mg/kg, po by bFGF/matrigel plug assay; assay type: functional
# Mus musculus [22] = assay: Inhibition of angiogenesis in Swiss Nu/Nu mouse assessed as hemoglobin content at 100 mg/kg, po by bFGF/matrigel plug assay; assay type: functional
# HT-29 [23] = assay: Antitumor activity against human HT29 cells xenografted in mouse assessed as inhibition of tumor growth at 10 mg/kg, po relative to control; assay type: functional
# HT-29 [24] = assay: Antitumor activity against human HT29 cells xenografted in mouse assessed as inhibition of tumor growth at 30 mg/kg, po relative to control; assay type: functional
# HT-29 [25] = assay: Antitumor activity against human HT29 cells xenografted in mouse assessed as inhibition of tumor growth at 100 mg/kg, po relative to control; assay type: functional
# [26] = Antitumor activity against human A375P cells xenografted in mouse assessed as inhibition of tumor growth at 10 mg/kg, po relative to control; assay type: functional
# [27] = Antitumor activity against human A375P cells xenografted in mouse assessed as inhibition of tumor growth at 30 mg/kg, po relative to control; assay type: functional
# [28] = Antitumor activity against human A375P cells xenografted in mouse assessed as inhibition of tumor growth at 100 mg/kg, po relative to control; assay type: functional
# HN5 [29] = assay: Antitumor activity against human HN5 cells xenografted in mouse assessed as inhibition of tumor growth at 10 mg/kg, po relative to control; assay type: functional
# HN5 [30] = assay: Antitumor activity against human HN5 cells xenografted in mouse assessed as inhibition of tumor growth at 30 mg/kg, po relative to control; assay type: functional
# HN5 [31] = assay: Antitumor activity against human HN5 cells xenografted in mouse assessed as inhibition of tumor growth at 100 mg/kg, po relative to control; assay type: functional
# [32] = Protein binding in mouse plasma by equilibrium dialysis; assay type: ADME, cell-free; conditions: read-out: PPB
# Chain of Cytochrome P450 2D6 (P10635 whole entry): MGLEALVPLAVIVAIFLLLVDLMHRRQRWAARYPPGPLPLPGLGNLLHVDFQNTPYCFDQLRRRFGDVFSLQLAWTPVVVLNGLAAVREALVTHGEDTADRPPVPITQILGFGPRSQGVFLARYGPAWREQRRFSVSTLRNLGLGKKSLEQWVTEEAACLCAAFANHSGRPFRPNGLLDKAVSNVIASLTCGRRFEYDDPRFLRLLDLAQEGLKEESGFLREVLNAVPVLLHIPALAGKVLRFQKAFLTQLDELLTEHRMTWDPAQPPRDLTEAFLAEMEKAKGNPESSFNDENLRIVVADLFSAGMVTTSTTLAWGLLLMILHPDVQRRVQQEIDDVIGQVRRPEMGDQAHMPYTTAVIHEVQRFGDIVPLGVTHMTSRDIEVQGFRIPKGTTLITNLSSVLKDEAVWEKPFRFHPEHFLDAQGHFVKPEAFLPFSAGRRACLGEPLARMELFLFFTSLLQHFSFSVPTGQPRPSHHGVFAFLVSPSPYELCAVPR
# T1 sequence (P08684 whole entry): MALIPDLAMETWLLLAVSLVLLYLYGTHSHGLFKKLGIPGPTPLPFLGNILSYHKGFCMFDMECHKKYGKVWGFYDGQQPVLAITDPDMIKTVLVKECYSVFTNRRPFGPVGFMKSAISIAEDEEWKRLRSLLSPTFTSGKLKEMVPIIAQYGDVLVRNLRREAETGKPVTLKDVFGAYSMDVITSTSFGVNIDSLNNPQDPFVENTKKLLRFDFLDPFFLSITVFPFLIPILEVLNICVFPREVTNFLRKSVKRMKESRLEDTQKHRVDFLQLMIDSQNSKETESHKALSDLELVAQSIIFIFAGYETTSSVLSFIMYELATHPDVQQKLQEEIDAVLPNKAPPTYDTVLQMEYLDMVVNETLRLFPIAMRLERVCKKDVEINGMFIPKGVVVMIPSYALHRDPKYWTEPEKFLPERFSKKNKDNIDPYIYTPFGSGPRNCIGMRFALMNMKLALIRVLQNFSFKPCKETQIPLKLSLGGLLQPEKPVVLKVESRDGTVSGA
# T2 sequence (P35968 whole entry): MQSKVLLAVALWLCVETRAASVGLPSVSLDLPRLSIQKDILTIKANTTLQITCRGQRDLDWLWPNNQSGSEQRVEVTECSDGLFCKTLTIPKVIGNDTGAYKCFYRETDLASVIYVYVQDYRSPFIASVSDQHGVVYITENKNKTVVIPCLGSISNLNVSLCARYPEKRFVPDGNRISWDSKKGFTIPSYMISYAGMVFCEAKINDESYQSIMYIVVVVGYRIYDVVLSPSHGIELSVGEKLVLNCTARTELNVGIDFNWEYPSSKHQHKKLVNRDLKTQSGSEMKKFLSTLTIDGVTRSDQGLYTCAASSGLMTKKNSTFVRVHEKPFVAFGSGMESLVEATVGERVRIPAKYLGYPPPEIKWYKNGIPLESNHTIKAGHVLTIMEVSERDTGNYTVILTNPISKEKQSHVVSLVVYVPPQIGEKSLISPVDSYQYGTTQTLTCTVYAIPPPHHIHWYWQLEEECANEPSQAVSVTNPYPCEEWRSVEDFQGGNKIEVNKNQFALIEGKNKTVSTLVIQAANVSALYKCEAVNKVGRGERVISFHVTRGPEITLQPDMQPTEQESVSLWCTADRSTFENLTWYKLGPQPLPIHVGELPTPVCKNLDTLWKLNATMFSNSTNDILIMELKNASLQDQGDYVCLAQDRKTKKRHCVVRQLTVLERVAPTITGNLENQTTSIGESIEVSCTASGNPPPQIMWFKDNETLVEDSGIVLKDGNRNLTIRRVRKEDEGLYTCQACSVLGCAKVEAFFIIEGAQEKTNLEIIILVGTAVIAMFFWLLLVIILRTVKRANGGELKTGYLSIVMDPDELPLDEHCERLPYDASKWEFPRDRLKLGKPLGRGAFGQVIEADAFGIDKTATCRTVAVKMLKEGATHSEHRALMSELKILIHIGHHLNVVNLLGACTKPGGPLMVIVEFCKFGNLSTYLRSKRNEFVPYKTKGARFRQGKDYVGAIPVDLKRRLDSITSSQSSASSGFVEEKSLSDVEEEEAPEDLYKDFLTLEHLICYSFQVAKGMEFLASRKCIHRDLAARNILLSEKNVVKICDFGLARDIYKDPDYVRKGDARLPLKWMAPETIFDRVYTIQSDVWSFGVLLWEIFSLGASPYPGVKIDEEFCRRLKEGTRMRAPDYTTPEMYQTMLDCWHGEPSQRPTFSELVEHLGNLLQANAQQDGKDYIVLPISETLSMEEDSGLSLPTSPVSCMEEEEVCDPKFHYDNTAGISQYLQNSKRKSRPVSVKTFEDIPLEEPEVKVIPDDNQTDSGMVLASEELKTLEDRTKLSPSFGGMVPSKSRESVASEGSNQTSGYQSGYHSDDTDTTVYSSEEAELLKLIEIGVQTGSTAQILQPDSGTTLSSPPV
# Chain of Cytochrome P450 2C19 (P33261 whole entry): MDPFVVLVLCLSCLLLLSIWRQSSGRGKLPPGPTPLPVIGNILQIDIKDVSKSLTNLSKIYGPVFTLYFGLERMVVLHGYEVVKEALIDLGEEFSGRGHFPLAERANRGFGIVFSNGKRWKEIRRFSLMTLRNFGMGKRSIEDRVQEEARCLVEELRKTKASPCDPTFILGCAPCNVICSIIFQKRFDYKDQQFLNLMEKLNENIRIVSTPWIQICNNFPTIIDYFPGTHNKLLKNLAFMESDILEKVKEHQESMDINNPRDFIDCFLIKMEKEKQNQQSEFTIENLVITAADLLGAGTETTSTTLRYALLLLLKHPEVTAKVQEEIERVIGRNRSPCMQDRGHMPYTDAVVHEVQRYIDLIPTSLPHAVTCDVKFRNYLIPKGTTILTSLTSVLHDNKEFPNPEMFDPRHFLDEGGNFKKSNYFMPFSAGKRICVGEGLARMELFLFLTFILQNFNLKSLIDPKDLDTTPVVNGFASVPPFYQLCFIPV
# Chain of Cytochrome P450 2C9 (P11712 whole entry): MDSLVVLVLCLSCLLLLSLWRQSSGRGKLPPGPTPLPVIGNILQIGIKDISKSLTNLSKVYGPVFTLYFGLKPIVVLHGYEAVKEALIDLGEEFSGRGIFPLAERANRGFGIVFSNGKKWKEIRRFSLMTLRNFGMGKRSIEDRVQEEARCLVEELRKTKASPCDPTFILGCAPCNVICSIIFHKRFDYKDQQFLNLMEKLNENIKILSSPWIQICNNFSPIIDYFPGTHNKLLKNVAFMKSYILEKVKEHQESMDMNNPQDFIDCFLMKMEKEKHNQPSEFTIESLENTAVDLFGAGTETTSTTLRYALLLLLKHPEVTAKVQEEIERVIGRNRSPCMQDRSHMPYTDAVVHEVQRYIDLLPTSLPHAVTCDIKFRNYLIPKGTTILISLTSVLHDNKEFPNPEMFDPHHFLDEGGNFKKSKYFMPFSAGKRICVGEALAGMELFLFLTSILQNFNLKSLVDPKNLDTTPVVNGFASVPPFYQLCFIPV
smiles,measurement,setting,value
Cc1c2ccc(N(C)c3ccnc(Nc4cccc(S(N)(=O)=O)c4)n3)cc2nn1C,IC50,Cytochrome P450 3A4 [1],31 µM
same,IC50,HUVEC [2],23 nM
same,IC50,Cytochrome P450 2C9,1400 nM
same,IC50,Cytochrome P450 2C19,20 µM
same,IC50,Cytochrome P450 2D6,16 µM
same,IC50,Cytochrome P450 3A4 [3],16 µM
Cc1ccc(Nc2ccnc(Nc3cccc(Br)c3)n2)cc1O,IC50,[4],6.3 nM
same,IC50,HUVEC [5],3.5 µM
same,IC50,HUVEC [6],540 nM
Fc1cnc(Nc2cccc(Br)c2)nc1Nc1cccc(Br)c1,IC50,[4],400 nM
CCS(=O)(=O)c1ccc(OC)c(Nc2nccc(N(C)c3ccc4c(C)n[nH]c4c3)n2)c1,clearance,[7],10 mL/min/kg
same,bioavailability,[8],65%
Cc1c2ccc(N(C)c3ccnc(Nc4cccc(S(N)(=O)=O)c4)n3)cc2nn1Cc1ccccc1,IC50,Cytochrome P450 3A4 [1],79 µM
same,IC50,HUVEC [2],11000 nM
same,IC50,Cytochrome P450 2C9,500 nM
same,IC50,Cytochrome P450 2C19,1.4 µM
same,IC50,Cytochrome P450 2D6,66 µM
same,IC50,Cytochrome P450 3A4 [3],74 µM
Cc1nc2cc(N(C)c3ccnc(Nc4cccc(S(N)(=O)=O)c4)n3)ccc2n1C,IC50,Cytochrome P450 3A4 [1],45 µM
same,IC50,HUVEC [2],1400 nM
same,IC50,Cytochrome P450 2C9,9000 nM
same,IC50,Cytochrome P450 2C19,33 µM
same,IC50,Cytochrome P450 2D6,33 µM
same,IC50,Cytochrome P450 3A4 [3],27 µM
Cc1n[nH]c2cc(N(C)c3ccnc(Nc4cccc(S(N)(=O)=O)c4)n3)ccc12,IC50,Cytochrome P450 3A4 [1],16 µM
same,IC50,HUVEC [2],94 nM
same,IC50,Cytochrome P450 2C9,700 nM
same,IC50,Cytochrome P450 2C19,7.2 µM
same,IC50,Cytochrome P450 2D6,4.8 µM
same,IC50,Cytochrome P450 3A4 [3],7.6 µM
CN(c1ccc2cn(C)nc2c1)c1ccnc(Nc2cccc(S(N)(=O)=O)c2)n1,IC50,Cytochrome P450 3A4 [1],3.9 µM
same,IC50,HUVEC [2],110 nM
same,IC50,Cytochrome P450 2C9,2900 nM
same,IC50,Cytochrome P450 2C19,9.2 µM
same,IC50,Cytochrome P450 2D6,18 µM
same,IC50,Cytochrome P450 3A4 [3],4.7 µM
COc1cc2ncnc(Nc3ccc(C)c(O)c3)c2cc1OC,IC50,[9],0.6 nM
Cc1nc2ccc(N(C)c3ccnc(Nc4cccc(S(N)(=O)=O)c4)n3)cc2n1C,IC50,Cytochrome P450 3A4 [1],1.7 µM
same,IC50,HUVEC [2],2800 nM
same,IC50,Cytochrome P450 2C9,15000 nM
same,IC50,Cytochrome P450 2C19,26 µM
same,IC50,Cytochrome P450 2D6,25 µM
same,IC50,Cytochrome P450 3A4 [3],26 µM
COc1cc2ncnc(Nc3ccc4c(C)n[nH]c4c3)c2cc1OC,IC50,[4],1.7 nM
CCS(=O)(=O)c1ccc(OC)c(Nc2nccc(Nc3ccc4c(C)n[nH]c4c3)n2)c1,IC50,HUVEC [5],13 µM
same,IC50,HUVEC [6],130 nM
same,clearance,[7],40 mL/min/kg
same,bioavailability,[8],28%
COc1cc(Nc2nccc(Nc3ccc4c(C)n[nH]c4c3)n2)cc(OC)c1OC [GW612286X],IC50,HUVEC [6],180 nM
same,clearance,[7],16 mL/min/kg
same,bioavailability,[8],85%
Cc1nn(C)c2cc(N(C)c3ccnc(Nc4cccc(S(N)(=O)=O)c4)n3)ccc12 [GW770220A],IC50,Cytochrome P450 3A4 [1],1.7 µM
same,IC50,HUVEC [2],1400 nM
same,IC50,Cytochrome P450 2C9,1000 nM
same,IC50,Cytochrome P450 2C19,9.3 µM
same,IC50,Cytochrome P450 2D6,6.3 µM
same,IC50,Cytochrome P450 3A4 [3],13 µM
Cc1ccc(Nc2nccc(N(C)c3ccc4c(C)n(C)nc4c3)n2)cc1S(N)(=O)=O [PAZOPANIB],clearance,[7],1.4 mL/min/kg
same,bioavailability,[8],72%
same,clearance,[10],1.4 mL/min/kg
same,bioavailability,[11],47%
same,clearance,[12],1.4 mL/min/kg
same,bioavailability,[13],65%
same,AUC(0-inf),[14],220 µg·h/mL
same,AUC(0-inf),[15],657 µg·h/mL
same,AUC(0-inf),[16],1140 µg·h/mL
same,concentration at 12 h,[17],6320 ng/mL
same,concentration at 12 h,[18],24800 ng/mL
same,concentration at 12 h,[19],38500 ng/mL
same,inhibition in vivo at 10 mg/kg,Mus musculus [20],0%
same,inhibition in vivo at 30 mg/kg,Mus musculus [21],57%
same,inhibition in vivo at 100 mg/kg,Mus musculus [22],83%
same,inhibition in vivo at 10 mg/kg,HT-29 [23],32%
same,inhibition in vivo at 30 mg/kg,HT-29 [24],59%
same,inhibition in vivo at 100 mg/kg,HT-29 [25],69%
same,inhibition in vivo at 10 mg/kg,[26],16%
same,inhibition in vivo at 30 mg/kg,[27],35%
same,inhibition in vivo at 100 mg/kg,[28],55%
same,inhibition in vivo at 10 mg/kg,HN5 [29],99%
same,inhibition in vivo at 30 mg/kg,HN5 [30],102%
same,inhibition in vivo at 100 mg/kg,HN5 [31],110%
same,fraction unbound,[32],< 0.001
COc1cc2/c(=N/c3ccc(Br)cc3F)nc[nH]c2cc1OCC1CCN(C)CC1 [VANDETANIB],IC50,HUVEC [6],400 nM

# From ChEMBL document CHEMBL1155848 (J Med Chem, 2008)
